Assay results from ChEMBL document CHEMBL1128446, “Pyrazinoic acid esters with broad spectrum in vitro antimycobacterial activity” (1995).
Values after ≈ are worked out from the molar mass of the structure shown.

Key:
Assay type in all cases: functional
[1] = system: Mycobacterium tuberculosis; assay: Minimum Inhibitory Concentration against Mycobacterium tuberculosis ATCC 27294; details: Mycobacterium tuberculosis, ATCC 27294; read-out: MIC
Summary of the method: (§1)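 Broth macrodilution in tubes of modified Middlebrook 7H10 broth (agar and malachite green omitted) with 10% OADC and 0.05% Tween 80 at pH 5.8. Cultures were grown 3 days at 37 °C on a rotary shaker, then diluted with 7H10 broth to 1 Klett unit/mL. Stocks were made in water or DMSO and filter-sterilised; 2-fold serial dilutions were tested. Tubes shaken 7–10 days at 37 °C, with a drug-free control. MIC = lowest concentration (μg/mL) with no visible turbidity.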

[2] = system: Mycobacterium tuberculosis; assay: Minimum Inhibitory Concentration against Mycobacterium tuberculosis ATCC 35801; summary of the method: as §1
[3] = system: Mycobacterium kansasii; assay: Minimum Inhibitory Concentration against clinical isolates of Mycobacterium kansasii S
Summary of the method: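 Grown 3 days at 37 °C on a rotary shaker in modified Middlebrook 7H10 broth (agar and malachite green omitted) with 10% OADC and 0.05% Tween 80. Diluted to 1 Klett unit/mL. Tubes held serial 2-fold dilutions in 7H10 broth at pH 5.8, from stocks in water or DMSO, and were shaken at 37 °C for 7–10 days with a drug-free control. MIC was the lowest concentration with no visible turbidity.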

[4] = system: Mycobacterium avium; assay: Minimum Inhibitory Concentration against clinical isolates of Mycobacterium avium complex ATCC 49601; summary of the method: as §1
[5] = system: Mycobacterium avium; assay: Minimum Inhibitory Concentration in clinical isolates against Mycobacterium avium complex 101; summary of the method: as §1

| SMILES | MIC [1] | MIC [2] | MIC [3] | MIC [4] | MIC [5] |
| --- | --- | --- | --- | --- | --- |
| O=C(OCc1ccc(Br)cc1)c1cnc(Cl)cn1 | 1 mg/L (≈ 3.05 µM) | 1 mg/L (≈ 3.05 µM) | 0.125 mg/L (≈ 0.382 µM) | 64 mg/L (≈ 195 µM) | 32 mg/L (≈ 97.7 µM) |
| CCCCC(OC(=O)c1cnc(Cl)cn1)c1ccccc1 (configuration not stated) | 4 mg/L (≈ 13.1 µM) | 2 mg/L (≈ 6.56 µM) | 1 mg/L (≈ 3.28 µM) | 64 mg/L (≈ 210 µM) | 128 mg/L (≈ 420 µM) |
| CCCCCCCCCCCCCCCOC(=O)c1cnccn1 | 0.06 mg/L (≈ 0.179 µM) | 0.12 mg/L (≈ 0.359 µM) | 1 mg/L (≈ 2.99 µM) | 8 mg/L (≈ 23.9 µM) | 32 mg/L (≈ 95.7 µM) |
| CC(C)(C)C(OC(=O)c1cnc(Cl)cn1)c1ccccc1 (configuration not stated) | 4 mg/L (≈ 13.1 µM) | 4 mg/L (≈ 13.1 µM) | 2 mg/L (≈ 6.56 µM) | 256 mg/L (≈ 840 µM) | 128 mg/L (≈ 420 µM) |
| O=C(Oc1c(Br)cc(Br)cc1Br)c1cnccn1 | 32 mg/L (≈ 73.2 µM) | 32 mg/L (≈ 73.2 µM) | 64 mg/L (≈ 146 µM) | 128 mg/L (≈ 293 µM) | 128 mg/L (≈ 293 µM) |
| Cc1ccc(C(C)OC(=O)c2cnc(Cl)cn2)cc1 (configuration not stated) | 1 mg/L (≈ 3.61 µM) | 1 mg/L (≈ 3.61 µM) | 1 mg/L (≈ 3.61 µM) | 16 mg/L (≈ 57.8 µM) | 256 mg/L (≈ 925 µM) |
| Cc1cc(C(C)(C)C)c(OC(=O)c2cnccn2)c(C(C)(C)C)c1 | 128 mg/L (≈ 392 µM) | – | > 16 mg/L | > 1020 mg/L | > 1020 mg/L |
| O=C(OCCc1ccc(Cl)cc1)c1cnc(Cl)cn1 | 2 mg/L (≈ 6.73 µM) | 32 mg/L (≈ 108 µM) | 0.5 mg/L (≈ 1.68 µM) | 8 mg/L (≈ 26.9 µM) | 16 mg/L (≈ 53.8 µM) |
| O=C(OC(c1ccccc1)c1ccccc1)c1cnc(Cl)cn1 | 16 mg/L (≈ 49.3 µM) | 16 mg/L (≈ 49.3 µM) | 8 mg/L (≈ 24.6 µM) | > 64 mg/L | > 64 mg/L |
| CCCCCCCC(OC(=O)c1cnc(Cl)cn1)C(C)C (configuration not stated) | 0.5 mg/L (≈ 1.6 µM) | 2 mg/L (≈ 6.39 µM) | 0.25 mg/L (≈ 0.799 µM) | 256 mg/L (≈ 818 µM) | > 256 mg/L |
| CCCCCCCCCCC(OC(=O)c1cnc(Cl)cn1)C(C)(C)C (configuration not stated) | 16 mg/L (≈ 43.4 µM) | 8 mg/L (≈ 21.7 µM) | 4 mg/L (≈ 10.8 µM) | 256 mg/L (≈ 694 µM) | > 256 mg/L |
| CCCCCCCC(C)(CCCC)OC(=O)c1cnc(Cl)cn1 (configuration not stated) | 4 mg/L (≈ 11.7 µM) | 8 mg/L (≈ 23.5 µM) | 16 mg/L (≈ 46.9 µM) | > 256 mg/L | > 256 mg/L |
| CCCCCCCCOC(=O)c1cnc(Cl)cn1 | 0.06 mg/L (≈ 0.222 µM) | < 0.03 mg/L | < 0.03 mg/L | 16 mg/L (≈ 59.1 µM) | 16 mg/L (≈ 59.1 µM) |
| CCCCCOC(=O)c1cnc(Cl)cn1 | 0.06 mg/L (≈ 0.262 µM) | 0.25 mg/L (≈ 1.09 µM) | < 0.03 mg/L | 32 mg/L (≈ 140 µM) | 32 mg/L (≈ 140 µM) |
| CC(C)COC(=O)c1cnccn1 | < 8 mg/L | 16 mg/L (≈ 88.8 µM) | > 64 mg/L | – | 256 mg/L (≈ 1420 µM) |
| CCOC(=O)c1cnc(Cl)cn1 | 1 mg/L (≈ 5.36 µM) | 2 mg/L (≈ 10.7 µM) | 2 mg/L (≈ 10.7 µM) | 128 mg/L (≈ 686 µM) | 128 mg/L (≈ 686 µM) |
| COC(=O)c1cnc(Cl)cn1 | 4 mg/L (≈ 23.2 µM) | 8 mg/L (≈ 46.4 µM) | 2 mg/L (≈ 11.6 µM) | 64 mg/L (≈ 371 µM) | 256 mg/L (≈ 1480 µM) |
| CCCCCCC(C)OC(=O)c1cnc(Cl)cn1 (configuration not stated) | 0.06 mg/L (≈ 0.222 µM) | 0.25 mg/L (≈ 0.923 µM) | < 0.015 mg/L | 16 mg/L (≈ 59.1 µM) | 8 mg/L (≈ 29.5 µM) |
| CCCCCCCCCC(C)OC(=O)c1cnc(Cl)cn1 (configuration not stated) | 0.25 mg/L (≈ 0.799 µM) | 0.125 mg/L (≈ 0.4 µM) | 0.25 mg/L (≈ 0.799 µM) | 16 mg/L (≈ 51.1 µM) | 16 mg/L (≈ 51.1 µM) |
| CCCCCC(CC)OC(=O)c1cnc(C)cn1 (configuration not stated) | 1 mg/L (≈ 3.99 µM) | 0.5 mg/L (≈ 2 µM) | 4 mg/L (≈ 16 µM) | 64 mg/L (≈ 256 µM) | 64 mg/L (≈ 256 µM) |
| O=C(OCc1ccccc1)c1cnc(Cl)cn1 | 1 mg/L (≈ 4.02 µM) | 0.5 mg/L (≈ 2.01 µM) | 1 mg/L (≈ 4.02 µM) | 4 mg/L (≈ 16.1 µM) | 8 mg/L (≈ 32.2 µM) |
| CC(C)(C)OC(=O)c1cnc(Cl)cn1 | 0.25 mg/L (≈ 1.16 µM) | 0.5 mg/L (≈ 2.33 µM) | < 1 mg/L | 128 mg/L (≈ 596 µM) | 128 mg/L (≈ 596 µM) |
| O=C(Oc1cccc2ccccc12)c1cnccn1 | 8 mg/L (≈ 32 µM) | – | > 16 mg/L | 64 mg/L (≈ 256 µM) | 128 mg/L (≈ 511 µM) |
| C=CCOC(=O)c1cnc(Cl)cn1 | 1 mg/L (≈ 5.04 µM) | 1 mg/L (≈ 5.04 µM) | < 1 mg/L | 64 mg/L (≈ 322 µM) | 64 mg/L (≈ 322 µM) |
| O=C(OCCc1ccccc1)c1cnc(Cl)cn1 | 1 mg/L (≈ 3.81 µM) | 1 mg/L (≈ 3.81 µM) | 0.25 mg/L (≈ 0.952 µM) | 8 mg/L (≈ 30.5 µM) | 32 mg/L (≈ 122 µM) |
| CC(OC(=O)c1cnc(Cl)cn1)c1ccc(Br)cc1 (configuration not stated) | 2 mg/L (≈ 5.85 µM) | 8 mg/L (≈ 23.4 µM) | 0.25 mg/L (≈ 0.732 µM) | 16 mg/L (≈ 46.8 µM) | 32 mg/L (≈ 93.7 µM) |
| CCCOC(=O)c1cnc(Cl)cn1 | 0.06 mg/L (≈ 0.299 µM) | < 0.03 mg/L | 0.25 mg/L (≈ 1.25 µM) | 16 mg/L (≈ 79.8 µM) | 16 mg/L (≈ 79.8 µM) |
| CCCCCCCOC(=O)c1cnc(Cl)cn1 | 0.06 mg/L (≈ 0.234 µM) | < 0.03 mg/L | < 0.03 mg/L | 16 mg/L (≈ 62.3 µM) | 8 mg/L (≈ 31.2 µM) |
| CCC(C)(CC)OC(=O)c1cnc(Cl)cn1 | 8 mg/L (≈ 33 µM) | 8 mg/L (≈ 33 µM) | 2 mg/L (≈ 8.24 µM) | 256 mg/L (≈ 1050 µM) | > 256 mg/L |
| CCCCCCOC(=O)c1cnc(Cl)cn1 | 0.125 mg/L (≈ 0.515 µM) | 0.125 mg/L (≈ 0.515 µM) | 0.015 mg/L (≈ 0.0618 µM) | 16 mg/L (≈ 65.9 µM) | 32 mg/L (≈ 132 µM) |
